Wee1 degr inh = inhibitors of human Wee1 degradation | P30291 | hit rate 1.2% among 220,000 | AID 1321 | HeLa Luc-Wee1K328M stability, luciferase luminescence; 100% = proteasome inhibitor MG132 effect | reporter increase, % at 5 µM;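 active = activation above the mean of all tested compounds plus 3 SD, set per screening run, cut at about 8.8% in these data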;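 also: cells exposed to compound for 20 h before luminescence read; 0% = DMSO alone and 100% = MG132 at 30 µM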
Target sequence (P30291 whole entry K328M): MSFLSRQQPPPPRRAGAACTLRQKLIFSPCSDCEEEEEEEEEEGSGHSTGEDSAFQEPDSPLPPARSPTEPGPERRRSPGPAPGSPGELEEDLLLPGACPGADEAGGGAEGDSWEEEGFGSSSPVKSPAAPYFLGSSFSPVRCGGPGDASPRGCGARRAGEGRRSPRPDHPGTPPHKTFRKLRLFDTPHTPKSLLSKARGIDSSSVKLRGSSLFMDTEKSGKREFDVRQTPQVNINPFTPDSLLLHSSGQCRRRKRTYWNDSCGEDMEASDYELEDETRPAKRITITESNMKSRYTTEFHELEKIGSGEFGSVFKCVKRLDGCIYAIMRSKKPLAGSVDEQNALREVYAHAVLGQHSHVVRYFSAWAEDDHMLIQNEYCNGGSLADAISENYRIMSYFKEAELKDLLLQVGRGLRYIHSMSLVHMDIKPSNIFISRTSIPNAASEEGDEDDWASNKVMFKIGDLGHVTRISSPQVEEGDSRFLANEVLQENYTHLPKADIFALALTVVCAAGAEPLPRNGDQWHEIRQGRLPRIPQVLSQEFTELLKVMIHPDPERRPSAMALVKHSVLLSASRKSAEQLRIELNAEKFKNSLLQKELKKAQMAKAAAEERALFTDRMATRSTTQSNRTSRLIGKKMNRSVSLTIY
STAT1 activator = activators of IFN-gamma induced STAT1 signaling | NIH 3T3 STAT1-luciferase reporter, luminescence; 100% = IFN-gamma alone, no compound | activation (% of control), % at 5.5 µM | hit rate 2.6% among 200,000;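 active = activation above the screen-wide mean activation plus 3 SD, cut at about 130% in these data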;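 also: raw ratio to IFN-gamma control signal so 100% means no change and 0% no light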
NF-kB expr up = compounds increasing NF-kB expression in human neuronal cells. hit rate 1.6% among 190,000. fold change at 12.5 µM. NF-kB reporter expression; hits give high values. AID 1239; in the data active = fold change above about 3.3
APP 5'UTR act = activates APP 5'UTR luciferase reporter. SH-SY5Y APP 5'UTR luciferase reporter, luminescence; zero percent = DMSO vehicle wells. activation, % at 2 µM. hit rate 1% among 190,000. AID 1276;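 active = activation above a set limit, based on mean plus 3 SD of controls, cut at about 140% in these data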
MDM2 E3 inh = Mdm2 E3 ligase (human) inhibition; Q00987; cell-based MDM2 ubiquitination luciferase reporter, 2 h; 0 = plate control, 100 = twice control, blank-subtracted; signal enhancement, % at 5 µM; hit rate 0.11% among 210,000; AID 1230;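 active = signal enhancement of 30% or more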;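 also: luminescence tracks abundance of the self-degrading MDM2-luciferase fusion protein; higher signal means inhibition of MDM2 E3 ligase activity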
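Test system: mammalian cells stably expressing self-ubiquitinating, self-degrading MDM2 E3–luciferase fusion; Amount: 2000 cells in each well; Medium: DMEM; Schedule: 4 h settle plus 2 h compound, 37 °C; Technique: SteadyLite luciferase luminescence after 15 min room-temperature reagent incubation; Benchmarks: plate control and blank wells.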
p97 ATPase inh = inhibitors of human p97 ATPase. P55072. recombinant p97 ATPase, Kinase-Glo ATP luminescence, 3 h. inhibition, % at 8 µM. hit rate 0.42% among 220,000. AID 1481; in the data active = inhibition above about 15%;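 also: 0% = DMSO vehicle and 100% = wells lacking enzyme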
STAT1 activ conf = STAT1 activation, confirmation assay | shares compounds with STAT1 activator | NIH 3T3 STAT1-luciferase reporter, IFN-gamma potentiation, luminescence; 100% = IFN-gamma EC80 alone, no compound | activation (% of control), % at 5.7 µM | hit rate 97% among 1,200;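 active = activation above a set limit carried over from the earlier primary STAT1 screen, cut at about 140% in these data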;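 also: simple ratio to median IFN-gamma plus DMSO wells so 0% means no light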
NFkB act = activates NF-kappaB, counter-screen to STAT1 activators; HEK293T NF-kB luciferase reporter, TNF-alpha stimulated, luminescence; 100% = TNF-alpha with vehicle only; shares compounds with STAT1 activator; activation (% of control), % at 5.7 µM; hit rate 43% among 1,200; AID 1306;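 active = activation above the mean of solvent-only control wells plus 3 SD, set per campaign, cut at about 130% in these data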;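 also: TNF-alpha given at a submaximal dose yielding about 80% of full reporter signal; values are well signal over median control so 100% means no change and 0% no light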
STAT3 act 2 = counter-screen for STAT1 activators: human STAT3 activation. shares compounds with STAT1 activator. U3A cells STAT3-luciferase reporter, IL-6, luminescence; cells lack STAT1; 100 = IL-6 alone, no compound effect. activation (% of control), % at 5.7 µM. hit rate 46% among 1,200;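 active = activation above the solvent-only control well mean plus 3 SD, set per plate batch, cut at about 110% in these data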;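 also: 0% = no luminescence and 100% = median IL-6 plus DMSO wells; higher means more STAT3 reporter activation so hits are non-selective activators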
Wee1 degr conf = human Wee1 degradation inhibition, confirmation; shares compounds with Wee1 degr inh; HeLa Luc-Wee1K328M degradation, luminescence; vehicle 0%, proteasome-blocked wells 100%; activation, % at 5 µM; hit rate 4% among 1,100; AID 1410; in the data active = activation above about 8.9%
p97 inh conf = confirmation of human p97 ATPase inhibitors | shares compounds with p97 ATPase inh | recombinant p97 ATPase, Kinase-Glo ATP luminescence | inhibition, % at 8 µM | hit rate 44% among 760;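 active = percent inhibition of p97 ATPase above a set limit, the primary screen's mean plus 3 SD, cut at about 15% in these data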;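 also: 0% = DMSO wells and 100% = wells lacking p97 protein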
Starred values were filed as active, the others as inactive; x = no result shown. Hits are enriched below; roughly 4.6% of the tested compounds scored in any of these assays.

SMILES	Wee1 degr inh	STAT1 activator	NF-kB expr up	APP 5'UTR act	MDM2 E3 inh	p97 ATPase inh	others
CCn1nc(-c2cccs2)nc2c(=O)n(C)c(=O)nc1-2	x	x	2.2	x	-18	x
COc1ccc(-c2cc(=Nc3ccccc3)c3cc(C)ccc3o2)cc1	9	165*	8.6*	134	x	3	STAT1 activ conf=143*;NFkB act=132;STAT3 act 2=97
Cc1ccccc1-n1c(O)c(C(c2ccncc2)c2c(O)n(-c3ccccc3C)c(=O)[nH]c2=O)c(=O)[nH]c1=O	-3	x	x	x	-12	5
Cc1ncc(CN2CCCC(C(=O)c3ccc(C(C)(C)C)cc3)C2)s1 (stereo not given)	1	100	1.8	-11	-20	-15
CC(C)OC(=O)c1c(N)n(CC2CCCO2)c2nc3ccccc3nc12 (stereo not given)	-1	97	0.85	-5	1	26*	p97 inh conf=0
Cc1ccsc1C(=O)C1CCCN(Cc2ccc(-n3cccn3)cc2)C1 (stereo not given)	1	99	1.2	24	4	-2
O=C1NC(=O)C(=Cc2ccc(Oc3ccc([N+](=O)[O-])cc3)cc2)C(=O)N1	-1	109	1.2	17	-4	1
Cc1ccc(-n2c(/C=C/c3ccc4c(c3)OCO4)nc3ccccc3c2=O)cc1	11*	87	0.56	-20	-14	4	Wee1 degr conf=1
O=c1[nH]c(=O)n(Cc2ccccc2Cl)c(O)c1/C=C1/C=CC=N1	-1	99	1.7	-45	-1	8
C=Cn1ccnc1P(O)(=S)c1nc(C)c(CCOC(C)=O)s1 (stereo not given)	-1	120	0.88	-4	-4	6
NC1=NC(=O)C(c2ccccc2)O1 (stereo not given)	10*	x	x	x	x	2
CCn1nc(/C=C/c2ccccc2)nc2c(=O)n(C)c(=O)nc1-2	-2	19	0.24	41	-44	34*	p97 inh conf=37*
CCCCn1c(NS(=O)(=O)c2ccc(C)cc2)c(C(=O)OCC)c2nc3ccccc3nc21	-3	100	1.3	0	5	0
CCCCCn1c(=O)c(C(=O)Nc2nc3ccccc3[nH]2)c(O)c2ccccc21	10*	x	x	x	-11	4
O=c1c2ccccc2nc(/C=C/c2ccc(O)cc2)n1-c1cccc(O)c1	12*	81	0.88	26	-4	6	Wee1 degr conf=0
CCN1CCN(c2nc3ccccc3s2)CC1	15*	128	4.7*	61	-15	2	Wee1 degr conf=6
O=C(C(=O)N1CCOCC1)c1cn(Cc2ccc(F)cc2)c2ccccc12	12*	x	x	x	x	-2	Wee1 degr conf=-2
CN1C2CCC1CC(OC(=O)c1ccc([N+](=O)[O-])cc1)C2 (stereo not given)	13*	94	1.1	5	-8	4	Wee1 degr conf=0
CCCCN1C(=O)C(C2c3ccccc3C(=O)N2Cc2ccccc2)C(=O)NC1=S (stereo not given)	9.9*	92	0.97	-9	-23	-5
CSc1nc(N2CCN(C)CC2)c2ccccc2n1	15*	91	0.93	15	-17	4	Wee1 degr conf=3
COc1cccc(N2C(=O)NC(=O)/C(=C/c3ccc4c(c3)Cc3ccccc3-4)C2=O)c1	-1	131*	1.1	11	-9	1
Cn1c(O)c(/C=C2\N=c3ccccc3=C2CCNC(=S)NC2CC2)c(=O)n(C)c1=O	0	x	x	x	7	9
O=C(C(=O)N1CCOCC1)c1cn(Cc2ccccc2Cl)c2ccccc12	1	86	1.2	-4	-28	-2
CC1CC(OC(=O)c2ccccc2)CC(C)N1C (stereo not given)	3	94	1.1	0	30	3
O=[N+]([O-])[N-][n+]1cnn(Cc2ccccc2)c1	-1	99	1.8	10	-10	-2
SMILES	Wee1 degr inh	STAT1 activator	NF-kB expr up	APP 5'UTR act	MDM2 E3 inh	p97 ATPase inh	others
COC(=O)c1nc(-c2ccc3c(n2)C(=O)C(N)=C(OC)C3=O)c(N)c(-c2ccc(OC)c(OC)c2O)c1C	-4	x	x	x	2	17*	p97 inh conf=34*
OC(c1ccccc1)(c1ccc(Cl)cc1)C1CN2CCC1CC2 (stereo not given)	1	x	x	x	-13	16*	p97 inh conf=10
COc1cc(C(c2c(C)[nH]n(-c3ccccc3)c2=O)c2c(C)[nH]n(-c3ccccc3)c2=O)cc(OC)c1OC	5	93	1.4	4	-10	20*	p97 inh conf=7
CCN(CC)C(=O)c1ccc(NC(=O)c2cccc(F)c2)cc1	8.8*	98	1.4	32	-15	-4
COc1ccc(-c2cc(=NCCC(=O)O)c3cc(C)ccc3o2)cc1	0	153*	3.7*	145*	-19	2	STAT1 activ conf=154*;NFkB act=131;STAT3 act 2=103
O=P(c1ccccc1)(c1nc2ccccc2s1)N1CCOCC1 (stereo not given)	2	92	1.1	-3	-11	-3
CCCCn1c(NC(=O)c2ccco2)c(C(=O)OCC)c2nc3ccccc3nc21	-3	89	0.79	-9	1	33*	p97 inh conf=35*
COc1cc(C=C2C(=O)NC(=O)NC2=O)ccc1OCc1ccc([N+](=O)[O-])cc1	12*	152*	3.4*	2	-22	-5	STAT1 activ conf=175*;NFkB act=136*;STAT3 act 2=122*
O=c1[nH]c(=O)n(C2CCCCC2)c(O)c1/C=C/C=Nc1ccccc1	-2	x	x	x	x	5
OC(c1ccccc1)(c1ccccc1)C1CN2CCC1CC2 (stereo not given)	-1	104	1.3	5	4	7
COc1ccc(-n2c(-c3ccc(C)cc3)nc3ccccc3c2=O)cc1	4	x	x	x	-17	0
O=C(c1cc2c(s1)-c1ccccc1OC2)N1CCC2(CC1)OCCO2	2	158*	3.9*	142*	-12	-1	STAT1 activ conf=196*;NFkB act=134*;STAT3 act 2=119*
